Data set [1] concerns the target Recombinant M. tuberculosis MbtI (Mycobacterium tuberculosis, UniProt P9WFX1). Put plainly: biochemical. The following applies: for remaining activity at 100 µM: pH 7.5, read-out: Residual activity at 100 µM (%).
The nature of data set [2]: Cell viability assay. It counts as cell-based. The following applies: human, MRC5 human fibroblast lung cells. The procedure, abridged:
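MRC5 human lung fibroblasts were kept at 37 °C in humidified 5% CO2 and seeded in 96-well plates. The next day, vehicle or test compound was added at 200 to 0.01 µM.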

Read-outs that look alike come from different tables or passages of the source.

Sequence of Recombinant M. tuberculosis MbtI (P9WFX1 whole entry): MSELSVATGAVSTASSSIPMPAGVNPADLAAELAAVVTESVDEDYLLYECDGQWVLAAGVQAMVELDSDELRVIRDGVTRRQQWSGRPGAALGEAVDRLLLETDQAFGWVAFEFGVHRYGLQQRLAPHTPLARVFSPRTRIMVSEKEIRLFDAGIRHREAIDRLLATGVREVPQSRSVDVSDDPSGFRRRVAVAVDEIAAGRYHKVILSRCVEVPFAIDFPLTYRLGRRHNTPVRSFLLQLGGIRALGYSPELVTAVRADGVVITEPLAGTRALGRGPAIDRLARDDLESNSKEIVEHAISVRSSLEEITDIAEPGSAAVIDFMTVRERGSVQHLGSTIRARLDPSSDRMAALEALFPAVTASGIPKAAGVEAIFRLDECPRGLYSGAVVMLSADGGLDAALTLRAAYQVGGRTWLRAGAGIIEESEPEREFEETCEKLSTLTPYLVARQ

In the case of `N#Cc1cc([N+](=O)[O-])ccc1-c1ccc(C(=O)O)o1` [1o, 5-(2-cyano-4-nitro-phenyl)furan-2-carboxylate], the “Residual activity at 100 µM (%)” value in data set [1] (compound at 100 µM, 50 µM chorismic acid, 37 °C, pH 7.5) was 5.0 ± 1.9%. Also, the half-maximal inhibitory concentration (IC50) in data set [1] (read-out: MbtI IC50) was 24.4 ± 5.9 µM. With `O=C(O)c1ccc(-c2ccc(C(F)(F)F)cc2Br)o1` [1c], in data set [1], the remaining activity at 100 µM came out at 38 ± 3.7%. For `O=C(O)c1ccc(-c2ccc([N+](=O)[O-])cc2Br)o1` [1j], the remaining activity at 100 µM in data set [1] stood at 32.1 ± 2.4%. Turning to `O=C(O)c1ccc(-c2ccc(C(F)(F)F)cc2O)o1` [1d], in data set [1], the IC50 is 35.9 ± 10.3 µM and the remaining activity at 100 µM was determined as 16.8 ± 2.7%. With `O=C(O)c1ccc(-c2ccc([N+](=O)[O-])cc2F)o1` [1k], the remaining activity at 100 µM in data set [1] is 26.4 ± 4.8%. Take `O=C(O)c1ccc(-c2ccc(C(F)(F)F)cc2F)o1` [1b]: in data set [1], the IC50 was 27.6 ± 7.3 µM and the remaining activity at 100 µM came out at 6.1 ± 1.1%. As to `Nc1cc(C(F)(F)F)ccc1-c1ccc(C(=O)O)o1` [1f], in data set [1], the half-inhibitory concentration (IC50) came out at 34.6 ± 10.9 µM and the remaining activity at 100 µM amounted to 13.1 ± 2.4%. `Cc1cc(C(F)(F)F)ccc1-c1ccc(C(=O)O)o1` [1e]: in data set [1], the IC50 was determined as 31.5 ± 9.6 µM and the remaining activity at 100 µM is 19.3 ± 2.2%. For the compound `N#Cc1cc(C(F)(F)F)ccc1-c1ccc(C(=O)O)o1` [1g, 5-(2-cyano-4-(trifluoromethyl)phenyl)furan-2-carboxylic acid], in data set [1], the IC50 worked out at 18.5 ± 3.2 µM and the remaining activity at 100 µM amounted to 5.7 ± 1.5%.

On to `Nc1cc([N+](=O)[O-])ccc1-c1ccc(C(=O)O)o1` [1n], for which, in data set [1], the IC50 came to 24.2 ± 5.4 µM and the remaining activity at 100 µM amounted to 13.5 ± 3.8%. As for `O=C(O)c1ccc(-c2ccc([N+](=O)[O-])cc2C(F)(F)F)o1` [1p], the 50% inhibitory concentration (IC50) at 96 h in data set [2] is greater than 100 µM. Moreover, the remaining activity at 100 µM in data set [1] is 25.1 ± 3.7%. In the case of `Cc1cc([N+](=O)[O-])ccc1-c1ccc(C(=O)O)o1` [1m], in data set [1], the IC50 stood at 28.5 ± 1.5 µM and the remaining activity at 100 µM came to 13.2 ± 5.8%.

With `O=C(O)c1ccc(-c2ccc([N+](=O)[O-])cc2O)o1` [1l], in data set [1], the IC50 came to 29.8 ± 4.2 µM and the remaining activity at 100 µM was determined as 13.9 ± 4%.

Values taken from article PMC6427685 (Journal of Enzyme Inhibition and Medicinal Chemistry, 2019).
